{"source": "ChEMBL document CHEMBL1122744", "about": "“2-Chloroethyl (methylsulfonyl)methanesulfonate and related (methylsulfonyl)methanesulfonates. Antineoplastic activity in vivo” (J Med Chem, 1984)", "key": {"Mus musculus [1]": {"test_system": "Mus musculus", "assay": "Mortality by day 5 expressed as number of mice died to the total treated at dose 200 mg/kg in exp1; 5/6", "format": "ADME, organism-based", "parameters": "dose 200 mg/kg", "conditions": "in vivo"}, "Mus musculus [2]": {"test_system": "Mus musculus", "assay": "Median survival time of the untreated control groups, in which there are no 30-day survivors at dose 100 mg/kg in exp8", "format": "functional"}, "Mus musculus [3]": {"test_system": "Mus musculus", "assay": "Change in weight by day 5, obtained by subtracting treated groups of animals minus control groups of animals at dose 200 mg/kg in exp1.", "format": "functional", "outline": "(§1)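 Mice were inoculated ip with 10^6 P388 leukemia cells on day 0 and weighed 19–22 g that day. Compound was given ip once daily on days 1–5, within about 5 min of preparing the solution or suspension, to groups of six (occasionally five). Thirty inoculated untreated mice served as controls. The value is the average weight change of treated mice minus that of controls on day 5.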"}, "Mus musculus [4]": {"test_system": "Mus musculus", "assay": "Mortality by day 5 expressed as number of mice died to the total treated at dose 200 mg/kg in exp8; 6/6", "format": "ADME, organism-based", "parameters": "dose 200 mg/kg", "conditions": "in vivo"}, "Mus musculus [5]": {"test_system": "Mus musculus", "assay": "Change in weight by day 5, obtained by subtracting treated groups of animals minus control groups of animals at dose 33 mg/kg in exp7", "format": "functional", "outline": "as §1"}, "Mus musculus [6]": {"test_system": "Mus musculus", "assay": "Mortality by day 5 expressed as number of mice died to the total treated at dose 75 mg/kg in exp2; 0/5", "format": "ADME, organism-based", "parameters": "dose 75 mg/kg", "conditions": "in vivo"}, "Mus musculus [7]": {"test_system": "Mus musculus", "assay": "Median survival time of the untreated control groups, in which there are no 30-day survivors at dose 150 mg/kg in exp2", "format": "functional"}, "Mus musculus [8]": {"test_system": "Mus musculus", "assay": "Median survival time of the untreated control groups, in which there are no 30-day survivors at dose 50 mg/kg in exp6", "format": "functional"}, "Mus musculus [9]": {"test_system": "Mus musculus", "assay": "Median survival time of the untreated control groups, in which there are no 30-day survivors at dose 15 mg/kg in exp3", "format": "functional"}, "[10]": {"assay": "Ratio of median survival times for non-survivors at dose 22 mg/kg in exp7", "format": "functional"}, "Mus musculus [11]": {"test_system": "Mus musculus", "assay": "Median survival time of the treated control groups, in which there are no 30-day survivors at dose 33 mg/kg in exp5", "format": "functional"}, "[12]": {"assay": "Ratio of number of 30-day survivors to the total treated mice at dose 50 mg/kg in exp5; 3/6", "format": "functional"}, "Mus musculus [13]": {"test_system": "Mus musculus", "assay": "Median survival time of the untreated control groups, in which there are no 30-day survivors at dose 100 mg/kg in exp1", "format": "functional"}, "Mus musculus [14]": {"test_system": "Mus musculus", "assay": "Change in weight by day 5, obtained by subtracting treated groups of animals minus control groups of animals at dose 50 mg/kg in exp5", "format": "functional", "outline": "as §1"}, "[15]": {"assay": "Ratio of median survival times for non-survivors at dose 50 mg/kg in exp2", "format": "functional", "outline": "(§2)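 Mice were inoculated ip with 10^6 P388 leukemia cells on day 0. Groups of six (occasionally five) were dosed ip qd on days 1–5 with fresh suspensions; 30 mice served as untreated controls. Deaths were recorded daily up to day 60. T/C% compares the median survival of treated non-survivors (<60 days) with the control median. Medians used grouped data when there were no 30-day survivors, otherwise ungrouped data. t = toxic.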"}, "Mus musculus [16]": {"test_system": "Mus musculus", "assay": "Mortality by day 5 expressed as number of mice died to the total treated at dose 33 mg/kg in exp6; 0/6", "format": "ADME, organism-based", "parameters": "dose 33 mg/kg", "conditions": "in vivo"}, "[17]": {"assay": "Ratio of median survival times for non-survivors at dose 22 mg/kg in exp3", "format": "functional", "outline": "as §2"}, "Mus musculus [18]": {"test_system": "Mus musculus", "assay": "Median survival time of the untreated control groups, in which there are no 30-day survivors at dose 100 mg/kg in exp2", "format": "functional"}, "Mus musculus [19]": {"test_system": "Mus musculus", "assay": "Change in weight by day 5, obtained by subtracting treated groups of animals minus control groups of animals at dose 33 mg/kg in exp5", "format": "functional", "outline": "as §1"}, "Mus musculus [20]": {"test_system": "Mus musculus", "assay": "Median survival time of the treated control groups, in which there are no 30-day survivors at dose 100 mg/kg in exp2", "format": "functional"}, "Mus musculus [21]": {"test_system": "Mus musculus", "assay": "Change in weight by day 5, obtained by subtracting treated groups of animals minus control groups of animals at dose 33 mg/kg in exp4.", "format": "functional", "outline": "as §1"}, "Mus musculus [22]": {"test_system": "Mus musculus", "assay": "Mortality by day 5 expressed as number of mice died to the total treated at dose 150 mg/kg in exp2; 5/5", "format": "ADME, organism-based", "parameters": "dose 150 mg/kg", "conditions": "in vivo"}, "Mus musculus [23]": {"test_system": "Mus musculus", "assay": "Median survival time of the untreated control groups, in which there are no 30-day survivors at dose 33 mg/kg in exp6", "format": "functional"}, "Mus musculus [24]": {"test_system": "Mus musculus", "assay": "Mortality by day 5 expressed as number of mice died to the total treated at dose 15 mg/kg in exp4; 0/6", "format": "ADME, organism-based", "parameters": "dose 15 mg/kg", "conditions": "in vivo"}, "Mus musculus [25]": {"test_system": "Mus musculus", "assay": "Median survival time of the untreated control groups, in which there are no 30-day survivors at dose 22 mg/kg in exp3", "format": "functional"}, "[26]": {"assay": "Ratio of median survival times for non-survivors at dose 50 mg/kg in exp1", "format": "functional", "parameters": "unit: %", "outline": "as §2"}, "[27]": {"assay": "Ratio of number of 30-day survivors to the total treated mice at dose 50 mg/kg in exp4; 6/6", "format": "functional"}, "Mus musculus [28]": {"test_system": "Mus musculus", "assay": "Median survival time of the treated control groups, in which there are no 30-day survivors at dose 33 mg/kg in exp3", "format": "functional"}, "[29]": {"assay": "Ratio of median survival times for non-survivors at dose 22 mg/kg in exp5", "format": "functional"}, "Mus musculus [30]": {"test_system": "Mus musculus", "assay": "Median survival time of the untreated control groups, in which there are no 30-day survivors at dose 22 mg/kg in exp7", "format": "functional"}, "Mus musculus [31]": {"test_system": "Mus musculus", "assay": "Mortality by day 5 expressed as number of mice died to the total treated at dose 33 mg/kg in exp5; 0/6", "format": "ADME, organism-based", "parameters": "dose 33 mg/kg", "conditions": "in vivo"}, "[32]": {"assay": "Ratio of median survival times for non-survivors at dose 50 mg/kg in exp5", "format": "functional"}, "Mus musculus [33]": {"test_system": "Mus musculus", "assay": "Median survival time of the treated control groups, in which there are no 30-day survivors at dose 50 mg/kg in exp2", "format": "functional"}, "Mus musculus [34]": {"test_system": "Mus musculus", "assay": "Mortality by day 5 expressed as number of mice died to the total treated at dose 22 mg/kg in exp5; 0/6", "format": "ADME, organism-based", "parameters": "dose 22 mg/kg", "conditions": "in vivo"}, "Mus musculus [35]": {"test_system": "Mus musculus", "assay": "Mortality by day 5 expressed as number of mice died to the total treated at dose 33 mg/kg in exp7; 0/6", "format": "ADME, organism-based", "parameters": "dose 33 mg/kg", "conditions": "in vivo"}, "Mus musculus [36]": {"test_system": "Mus musculus", "assay": "Median survival time of the untreated control groups, in which there are no 30-day survivors at dose 33 mg/kg in exp3", "format": "functional"}, "[37]": {"assay": "Ratio of median survival times for non-survivors at dose 22 mg/kg in exp6", "format": "functional"}, "[38]": {"assay": "Ratio of median survival times for non-survivors at dose 15 mg/kg in exp3", "format": "functional", "outline": "as §2"}, "Mus musculus [39]": {"test_system": "Mus musculus", "assay": "Median survival time of the treated control groups, in which there are no 30-day survivors at dose 33 mg/kg in exp2", "format": "functional"}, "Mus musculus [40]": {"test_system": "Mus musculus", "assay": "Median survival time of the untreated control groups, in which there are no 30-day survivors at dose 50 mg/kg in exp7", "format": "functional"}, "Mus musculus [41]": {"test_system": "Mus musculus", "assay": "Change in weight by day 5, obtained by subtracting treated groups of animals minus control groups of animals at dose 22 mg/kg in exp5", "format": "functional", "outline": "as §1"}, "Mus musculus [42]": {"test_system": "Mus musculus", "assay": "Median survival time of the untreated control groups, in which there are no 30-day survivors at dose 200 mg/kg in exp8", "format": "functional"}, "Mus musculus [43]": {"test_system": "Mus musculus", "assay": "Median survival time of the treated control groups, in which there are no 30-day survivors at dose 33 mg/kg in exp7", "format": "functional"}, "Mus musculus [44]": {"test_system": "Mus musculus", "assay": "Change in weight by day 5, obtained by subtracting treated groups of animals minus control groups of animals at dose 50 mg/kg in exp4.", "format": "functional", "outline": "as §1"}}, "data": [{"smiles": "CS(=O)(=O)CS(=O)(=O)OCCCl", "values": [{"measurement": "Mortality", "setting": "Mus musculus [1]", "result": 5}, {"measurement": "Median survival time", "setting": "Mus musculus [2]", "result": 11}, {"measurement": "T-C", "setting": "Mus musculus [3]", "result": -5, "unit": "g"}, {"measurement": "Mortality", "setting": "Mus musculus [4]", "result": 6}, {"measurement": "Change in weight", "setting": "Mus musculus [5]", "result": -2.4}, {"measurement": "Mortality", "setting": "Mus musculus [6]", "result": 0}, {"measurement": "Median survival time", "setting": "Mus musculus [7]", "result": 11.2}, {"measurement": "Median survival time", "setting": "Mus musculus [8]", "result": 13}, {"measurement": "Median survival time", "setting": "Mus musculus [9]", "result": 11.1}, {"measurement": "Ratio", "setting": "[10]", "result": 168}, {"measurement": "Median survival time", "setting": "Mus musculus [11]", "result": 25.7}, {"measurement": "Ratio", "setting": "[12]", "result": 3}, {"measurement": "Median survival time", "setting": "Mus musculus [13]", "result": 11.2}, {"measurement": "Change in weight", "setting": "Mus musculus [14]", "result": -2.2}, {"measurement": "Ratio", "setting": "[15]", "result": 241}, {"measurement": "Mortality", "setting": "Mus musculus [16]", "result": 0}, {"measurement": "Ratio", "setting": "[17]", "result": 166}, {"measurement": "Median survival time", "setting": "Mus musculus [18]", "result": 11.2}, {"measurement": "Change in weight", "setting": "Mus musculus [19]", "result": -1.5}, {"measurement": "Median survival time", "setting": "Mus musculus [20]", "result": 22.5}, {"measurement": "Change in weight", "setting": "Mus musculus [21]", "result": -2.6}, {"measurement": "Mortality", "setting": "Mus musculus [22]", "result": 5}, {"measurement": "Median survival time", "setting": "Mus musculus [23]", "result": 13}, {"measurement": "Mortality", "setting": "Mus musculus [24]", "result": 0}, {"measurement": "Median survival time", "setting": "Mus musculus [25]", "result": 11.1}, {"measurement": "Ratio", "setting": "[26]", "result": 281}, {"measurement": "Ratio", "setting": "[27]", "result": 6}, {"measurement": "Median survival time", "setting": "Mus musculus [28]", "result": 22}, {"measurement": "Ratio", "setting": "[29]", "result": 161}, {"measurement": "Median survival time", "setting": "Mus musculus [30]", "result": 10.7}, {"measurement": "Mortality", "setting": "Mus musculus [31]", "result": 0}, {"measurement": "Ratio", "setting": "[32]", "result": 225}, {"measurement": "Median survival time", "setting": "Mus musculus [33]", "result": 27}, {"measurement": "Mortality", "setting": "Mus musculus [34]", "result": 0}, {"measurement": "Mortality", "setting": "Mus musculus [35]", "result": 0}, {"measurement": "Median survival time", "setting": "Mus musculus [36]", "result": 11.1}, {"measurement": "Ratio", "setting": "[37]", "result": 160}, {"measurement": "Ratio", "setting": "[38]", "result": 144}, {"measurement": "Median survival time", "setting": "Mus musculus [39]", "result": 23.5}, {"measurement": "Median survival time", "setting": "Mus musculus [40]", "result": 13}, {"measurement": "Change in weight", "setting": "Mus musculus [41]", "result": -1.3}, {"measurement": "Median survival time", "setting": "Mus musculus [42]", "result": 11}, {"measurement": "Median survival time", "setting": "Mus musculus [43]", "result": 22.3}, {"measurement": "Change in weight", "setting": "Mus musculus [44]", "result": -3}]}]}
